Results as given in ChEMBL document CHEMBL1255276, “Reliability of the WIDERYST susceptibility testing system for detection of in vitro antifungal resistance in yeasts” (2008).
Converted amounts (≈) assume the structure as drawn.

Assays:
Format in all cases: functional
Pichia kudriavzevii [1] = assay: Antifungal activity against Candida krusei ATCC 6258 by AFST-EUCAST method
Procedure, shortened: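 AFST-EUCAST microdilution standard for fermentative yeasts (document 7.1). The medium was RPMI 1640 with 2% glucose in flat-bottomed plates, and the inoculum was 10^5 CFU/ml. Endpoints were read spectrophotometrically at 24 and 48 h. The MIC was the lowest concentration giving ≥90% growth reduction versus the drug-free control for AMB, or a 50% OD reduction for 5FC and azoles. Run as a quality-control strain in each set.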

Pichia kudriavzevii [2] = assay: Antifungal activity against Candida krusei ATCC 6258 by CLSI M27-A2 microdilution method
Pichia kudriavzevii [3] = assay: Antifungal activity against Candida krusei ATCC 6258 by WIDERYST method
Candida parapsilosis [4] = assay: Antifungal activity against Candida parapsilosis ATCC 22019 by AFST-EUCAST method; settings: Lodderomyces parapsilosis
Procedure, shortened: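 Microdilution per AFST-EUCAST 7.1, with the strain run as a quality control in each set. RPMI 1640 plus 2% glucose, inoculum 10^5 CFU/ml, flat-bottomed plates. Read spectrophotometrically at 24 and 48 h. MIC endpoint is the lowest concentration giving ≥90% growth reduction versus the drug-free control for AMB, and 50% OD reduction for 5FC and azoles.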

Candida parapsilosis [5] = assay: Antifungal activity against Candida parapsilosis ATCC 22019 by CLSI M27-A2 microdilution method; settings: Lodderomyces parapsilosis
Candida parapsilosis [6] = assay: Antifungal activity against Candida parapsilosis ATCC 22019 by WIDERYST method; settings: Lodderomyces parapsilosis
Procedure, shortened: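 Commercial 96-well panels with lyophilized drugs, the strain serving as a quality control. Ranges: FLC and 5FC 128–0.06 µg/ml; AMB, ITC, VRC and KTC 8–0.004 µg/ml. Inoculum 1 x 10^5 to 5 x 10^5 CFU/ml, 35°C, 24 h, no CO2, plus 24 h if no growth. Video-image read; MIC is 90% (AMB) or 50% (others) growth reduction versus the positive control.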

Compound | MIC (Pichia kudriavzevii [1]) | MIC (Pichia kudriavzevii [2]) | MIC (Pichia kudriavzevii [3]) | MIC (Candida parapsilosis [4]) | MIC (Candida parapsilosis [5]) | MIC (Candida parapsilosis [6])
C[C@@H]1[C@H](O)[C@@H](C)/C=C/C=C/C=C/C=C/C=C/C=C/C=C/[C@H](O[C@@H]2O[C@H](C)[C@@H](O)[C@H](N)[C@@H]2O)C[C@@H]2O[C@](O)(C[C@@H](O)C[C@@H](O)[C@H](O)CC[C@@H](O)C[C@@H](O)CC(=O)O[C@H]1C)C[C@H](O)[C@H]2C(=O)O [AMPHOTERICIN B] | 0.12 µg/mL (≈ 0.13 µM) | 0.5 µg/mL (≈ 0.541 µM) | 0.12 µg/mL (≈ 0.13 µM) | 0.12 µg/mL (≈ 0.13 µM) | 0.25 µg/mL (≈ 0.271 µM) | 0.06 µg/mL (≈ 0.0649 µM)
OC(Cn1cncn1)(Cn1cncn1)c1ccc(F)cc1F [FLUCONAZOLE] | 8 µg/mL (≈ 26.1 µM) | 16 µg/mL (≈ 52.2 µM) | 8 µg/mL (≈ 26.1 µM) | 1 µg/mL (≈ 3.27 µM) | 1 µg/mL (≈ 3.27 µM) | 0.5 µg/mL (≈ 1.63 µM)
Nc1nc(=O)[nH]cc1F [FLUCYTOSINE] | 1 µg/mL (≈ 7.75 µM) | 4 µg/mL (≈ 31 µM) | 2 µg/mL (≈ 15.5 µM) | 0.12 µg/mL (≈ 0.93 µM) | 0.12 µg/mL (≈ 0.93 µM) | 0.06 µg/mL (≈ 0.465 µM)
CCC(C)n1ncn(-c2ccc(N3CCN(c4ccc(OCC5COC(Cn6cncn6)(c6ccc(Cl)cc6Cl)O5)cc4)CC3)cc2)c1=O (stereo unspecified) [ITRACONAZOLE] | 0.06 µg/mL (≈ 0.085 µM) | 0.12 µg/mL (≈ 0.17 µM) | 0.06 µg/mL (≈ 0.085 µM) | 0.03 µg/mL (≈ 0.0425 µM) | 0.12 µg/mL (≈ 0.17 µM) | 0.03 µg/mL (≈ 0.0425 µM)
CC(=O)N1CCN(c2ccc(OCC3COC(Cn4ccnc4)(c4ccc(Cl)cc4Cl)O3)cc2)CC1 (stereo unspecified) [KETOCONAZOLE] | 0.06 µg/mL (≈ 0.113 µM) | 0.12 µg/mL (≈ 0.226 µM) | 0.12 µg/mL (≈ 0.226 µM) | 0.01 µg/mL (≈ 0.0188 µM) | 0.03 µg/mL (≈ 0.0565 µM) | 0.01 µg/mL (≈ 0.0188 µM)
C[C@@H](c1ncncc1F)[C@](O)(Cn1cncn1)c1ccc(F)cc1F [VORICONAZOLE] | 0.06 µg/mL (≈ 0.172 µM) | 0.06 µg/mL (≈ 0.172 µM) | 0.06 µg/mL (≈ 0.172 µM) | 0.03 µg/mL (≈ 0.0859 µM) | 0.03 µg/mL (≈ 0.0859 µM) | 0.01 µg/mL (≈ 0.0286 µM)
